Data: ChEMBL document CHEMBL3286292, “Synthesis and antimicrobial activity of amine linked bis- and tris-heterocycles” (2014)
Activity calls are given as the source filed them. The rule behind the calls is not given here.

Columns and labels:
Format in all cases: functional
Staphylococcus aureus [1] = experiment: Antibacterial activity against Staphylococcus aureus assessed as growth inhibition at 25 ug/well after 24 hrs by agar well diffusion method; conditions: for zone of inhibition at 25 µg/disc: read-out: DIZ
Method in brief: (§1)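 Agar well diffusion on […] swabbed with a 24 h broth culture. Samples were dissolved in DMSO and loaded at three per-well amounts into 6 mm wells. Incubation was 37 °C for 24 h, then inhibition zone diameter was read in mm. DMSO served as the negative control. Runs were in duplicate and averaged.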

Staphylococcus aureus [2] = experiment: Antibacterial activity against Staphylococcus aureus assessed as growth inhibition at 50 ug/well after 24 hrs by agar well diffusion method; conditions: for zone of inhibition at 50 µg/disc: read-out: DIZ; method in brief: as §1
Staphylococcus aureus [3] = experiment: Antibacterial activity against Staphylococcus aureus assessed as growth inhibition at 100 ug/well after 24 hrs by agar well diffusion method; conditions: for zone of inhibition at 100 µg/disc: read-out: DIZ; method in brief: as §1
Bacillus subtilis [4] = experiment: Antibacterial activity against Bacillus subtilis assessed as growth inhibition at 25 ug/well after 24 hrs by agar well diffusion method; conditions: for zone of inhibition at 25 µg/disc: read-out: DIZ; method in brief: as §1
Bacillus subtilis [5] = experiment: Antibacterial activity against Bacillus subtilis assessed as growth inhibition at 50 ug/well after 24 hrs by agar well diffusion method; conditions: for zone of inhibition at 50 µg/disc: read-out: DIZ; method in brief: as §1
Bacillus subtilis [6] = experiment: Antibacterial activity against Bacillus subtilis assessed as growth inhibition at 100 ug/well after 24 hrs by agar well diffusion method; conditions: for zone of inhibition at 100 µg/disc: read-out: DIZ; method in brief: as §1
Pseudomonas aeruginosa [7] = experiment: Antibacterial activity against Pseudomonas aeruginosa assessed as growth inhibition at 25 ug/well after 24 hrs by agar well diffusion method; conditions: for zone of inhibition at 25 µg/disc: read-out: DIZ; method in brief: as §1
Pseudomonas aeruginosa [8] = experiment: Antibacterial activity against Pseudomonas aeruginosa assessed as growth inhibition at 50 ug/well after 24 hrs by agar well diffusion method; conditions: for zone of inhibition at 50 µg/disc: read-out: DIZ; method in brief: as §1
Pseudomonas aeruginosa [9] = experiment: Antibacterial activity against Pseudomonas aeruginosa assessed as growth inhibition at 100 ug/well after 24 hrs by agar well diffusion method; conditions: for zone of inhibition at 100 µg/disc: read-out: DIZ; method in brief: as §1
Klebsiella pneumoniae [10] = experiment: Antibacterial activity against Klebsiella pneumoniae assessed as growth inhibition at 25 ug/well after 24 hrs by agar well diffusion method; conditions: for zone of inhibition at 25 µg/disc: read-out: DIZ; method in brief: as §1
Klebsiella pneumoniae [11] = experiment: Antibacterial activity against Klebsiella pneumoniae assessed as growth inhibition at 50 ug/well after 24 hrs by agar well diffusion method; conditions: for zone of inhibition at 50 µg/disc: read-out: DIZ; method in brief: as §1
Klebsiella pneumoniae [12] = experiment: Antibacterial activity against Klebsiella pneumoniae assessed as growth inhibition at 100 ug/well after 24 hrs by agar well diffusion method; conditions: for zone of inhibition at 100 µg/disc: read-out: DIZ; method in brief: as §1
Aspergillus niger [13] = experiment: Antifungal activity against Aspergillus niger assessed as inhibition of spore germination at 25 ug/well after 48 hrs by agar well diffusion method; conditions: for zone of inhibition at 25 µg/disc: read-out: DIZ
Method in brief: (§2)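 Well diffusion using 6 mm bored wells loaded with DMSO solutions at three per-well amounts, with a DMSO negative control. Plates were held at 28 °C for 48 h, then zone of inhibition diameter was measured in mm. Runs were in duplicate and averaged.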

Aspergillus niger [14] = experiment: Antifungal activity against Aspergillus niger assessed as inhibition of spore germination at 50 ug/well after 48 hrs by agar well diffusion method; conditions: for zone of inhibition at 50 µg/disc: read-out: DIZ; method in brief: as §2

Structure (SMILES)	growth inhibition (GI) (Staphylococcus aureus [1])	growth inhibition (GI) (Staphylococcus aureus [2])	growth inhibition (GI) (Staphylococcus aureus [3])	growth inhibition (GI) (Bacillus subtilis [4])	growth inhibition (GI) (Bacillus subtilis [5])	growth inhibition (GI) (Pseudomonas aeruginosa [7])	growth inhibition (GI) (Pseudomonas aeruginosa [8])	growth inhibition (GI) (Pseudomonas aeruginosa [9])	zone of inhibition at 25 µg/disc (Staphylococcus aureus [1]) [mm]	zone of inhibition at 50 µg/disc (Staphylococcus aureus [2]) [mm]	zone of inhibition at 100 µg/disc (Staphylococcus aureus [3]) [mm]	zone of inhibition at 25 µg/disc (Bacillus subtilis [4]) [mm]	zone of inhibition at 50 µg/disc (Bacillus subtilis [5]) [mm]	zone of inhibition at 100 µg/disc (Bacillus subtilis [6]) [mm]	zone of inhibition at 25 µg/disc (Klebsiella pneumoniae [10]) [mm]	zone of inhibition at 50 µg/disc (Klebsiella pneumoniae [11]) [mm]	zone of inhibition at 100 µg/disc (Klebsiella pneumoniae [12]) [mm]	zone of inhibition at 25 µg/disc (Aspergillus niger [13]) [mm]	zone of inhibition at 50 µg/disc (Aspergillus niger [14]) [mm]	zone of inhibition at 100 µg/disc (Pseudomonas aeruginosa [9]) [mm]	also measured
NC(=S)N1N=C(Nc2nc(-c3ccc(Cl)cc3)cs2)C[C@@H]1c1ccc(Cl)cc1	inactive	inactive	inactive	inactive	inactive	inactive	inactive	inactive	–	–	–	–	–	–	–	–	–	–	–	–	growth inhibition (GI) (Bacillus subtilis [6]): inactive; growth inhibition (GI) (Klebsiella pneumoniae [10]): inactive; growth inhibition (GI) (Klebsiella pneumoniae [11]): inactive; growth inhibition (GI) (Klebsiella pneumoniae [12]): inactive; growth inhibition (GI) (Aspergillus niger [13]): inactive; zone of inhibition (Aspergillus niger [14]): inactive
NC(=S)n1nc(Nc2nc(-c3ccccc3)co2)cc1-c1ccccc1	–	–	–	–	–	inactive	inactive	inactive	6	8	10	7	9	11	7	9	12	8	9	–	–
NC(=S)n1nc(Nc2nc(-c3ccc(Cl)cc3)co2)cc1-c1ccc(Cl)cc1	–	–	–	–	–	–	–	–	15	17	19	15	16	19	16	17	20	10	11	12	zone of inhibition at 25 µg/disc (Pseudomonas aeruginosa [7]): 8 mm; zone of inhibition at 50 µg/disc (Pseudomonas aeruginosa [8]): 9 mm
c1ccc(-c2coc(Nc3cc(-c4ccccc4)n(-c4nc(-c5ccccc5)cs4)n3)n2)cc1	–	–	–	–	–	inactive	inactive	–	8	10	13	8	10	12	8	10	13	9	10	6	–
Clc1ccc(-c2coc(Nc3cc(-c4ccc(Cl)cc4)n(-c4nc(-c5ccc(Cl)cc5)cs4)n3)n2)cc1	–	–	–	–	–	–	–	–	17	18	21	16	18	21	17	19	22	11	12	13	zone of inhibition at 25 µg/disc (Pseudomonas aeruginosa [7]): 9 mm; zone of inhibition at 50 µg/disc (Pseudomonas aeruginosa [8]): 10 mm
Cc1ccc(-c2c[nH]c(NC3=NN(C(N)=S)[C@@H](c4ccc(C)cc4)C3)n2)cc1	inactive	inactive	inactive	inactive	inactive	inactive	inactive	inactive	–	–	–	–	–	–	–	–	–	–	–	–	growth inhibition (GI) (Bacillus subtilis [6]): inactive; growth inhibition (GI) (Klebsiella pneumoniae [10]): inactive; growth inhibition (GI) (Klebsiella pneumoniae [11]): inactive; growth inhibition (GI) (Klebsiella pneumoniae [12]): inactive; growth inhibition (GI) (Aspergillus niger [13]): inactive; zone of inhibition (Aspergillus niger [14]): inactive
